Laboratory results published in ChEMBL document CHEMBL5126596, “Design and synthesis of a novel non peptide CN-NFATc signaling inhibitor for tumor suppression in triple negative breast cancer” (Eur J Med Chem, 2022).
Calls of active or inactive are those of the source. The calls are words filed in the database; no cut-off is given here.

Experiments:
[1] = target: T1, Nuclear factor of activated T-cells, cytoplasmic 1 (Homo sapiens) (UniProt O95644); experiment: Inhibition of NFATC activity in HEK293T cells at 50 uM preincubated for 2 hrs followed by ionomycin/phorbol 12-myristate 13-acetate stimulation and measured after 4 hrs by luciferase reporter assay; format: cell-based; settings: time 6.0 hrs
T1 sequence (whole entry): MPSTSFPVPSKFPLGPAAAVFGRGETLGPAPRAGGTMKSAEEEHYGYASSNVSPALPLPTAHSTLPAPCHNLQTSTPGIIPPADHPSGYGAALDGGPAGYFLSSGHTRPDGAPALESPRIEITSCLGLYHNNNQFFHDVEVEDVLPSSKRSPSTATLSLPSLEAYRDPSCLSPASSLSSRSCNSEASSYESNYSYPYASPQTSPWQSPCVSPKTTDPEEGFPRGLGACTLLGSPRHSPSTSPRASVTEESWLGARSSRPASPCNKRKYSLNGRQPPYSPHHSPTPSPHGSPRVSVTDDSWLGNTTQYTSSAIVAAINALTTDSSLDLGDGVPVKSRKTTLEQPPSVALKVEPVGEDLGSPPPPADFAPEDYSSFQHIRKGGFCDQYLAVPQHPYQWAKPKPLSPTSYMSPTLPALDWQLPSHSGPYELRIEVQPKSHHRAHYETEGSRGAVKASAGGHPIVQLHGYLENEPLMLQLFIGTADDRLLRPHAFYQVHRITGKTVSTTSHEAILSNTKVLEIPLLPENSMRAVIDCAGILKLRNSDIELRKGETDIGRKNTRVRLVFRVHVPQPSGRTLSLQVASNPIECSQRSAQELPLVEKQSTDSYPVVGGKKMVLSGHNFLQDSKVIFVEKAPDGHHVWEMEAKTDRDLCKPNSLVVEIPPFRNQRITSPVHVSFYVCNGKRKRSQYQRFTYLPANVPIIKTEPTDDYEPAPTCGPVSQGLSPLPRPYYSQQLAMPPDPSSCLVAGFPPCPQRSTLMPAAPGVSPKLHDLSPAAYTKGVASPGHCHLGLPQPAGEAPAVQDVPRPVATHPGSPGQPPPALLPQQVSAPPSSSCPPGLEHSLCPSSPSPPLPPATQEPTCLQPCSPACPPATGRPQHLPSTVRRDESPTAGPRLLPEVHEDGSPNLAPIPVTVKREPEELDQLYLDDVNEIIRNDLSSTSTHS
Method in brief: (§1)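 HEK 293T cells (7.5 × 10⁴/well) co-transfected by CaCl₂ method with 100 ng 3xNFAT-luc and 1 ng pRLnull as transfection control. At 24 h, compound added for 2 h, then stimulated with 1 µM ionomycin, PMA and CaCl₂ for 4 h (20 ng/ml PMA and 2 mM CaCl₂ per figure legend). Luciferase read from crude extracts, relative to stimulated no-compound control (100%). Single doses 50 and 5 μM; dose-response 0.1–50 μM. IC50 by nonlinear regression; 3 experiments in triplicate.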

[2] = target: Protein phosphatase 3 catalytic subunit alpha (Homo sapiens) (UniProt Q08209); experiment: Displacement of carboxyfluorescein labelled NFATc2 derived PRIEIT peptide from human CNAalpha (2 to 347 residues) at 10 to 100 uM preincubated for 15 mins followed by CF-PRIEIT addition and measured after 15 mins by fluorescence polarization assay; settings: dose 10-100 µM, time 30.0 min
Method in brief: (§2)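 FP competition assay: 10 µM human CNAα (residues 2–347) preincubated with compound for 15 min at rt. CF-tagged NFATc2 SPRIEIT peptide (10 nM) then added for a further 15 min. Read at excitation 485 nm / emission 535 nm. Triplicates from at least three independent experiments.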

[3] = target: Protein phosphatase 3 catalytic subunit alpha (Homo sapiens) (UniProt Q08209); experiment: Displacement of carboxyfluorescein labelled NFATc2 derived PRIEIT peptide from human CNAalpha (2 to 347 residues) at 100 uM preincubated for 15 mins followed by CF-PRIEIT addition and measured after 15 mins by fluorescence polarization assay; settings: time 30.0 min; method in brief: as §2
[4] = target: T1, Nuclear factor of activated T-cells, cytoplasmic 1 (Homo sapiens); experiment: Inhibition of NFATC activity in HEK293T cells at 5 to 50 uM preincubated for 2 hrs followed by ionomycin/phorbol 12-myristate 13-acetate stimulation and measured after 4 hrs by luciferase reporter assay; format: cell-based; settings: dose 5-50 µM, time 6.0 hrs; method in brief: as §1
[5] = target: T1, Nuclear factor of activated T-cells, cytoplasmic 1 (Homo sapiens); experiment: Inhibition of NFATC activity in HEK293T cells preincubated for 2 hrs followed by ionomycin/phorbol 12-myristate 13-acetate stimulation and measured after 4 hrs by luciferase reporter assay; format: cell-based; settings: dose 0.1-50 µM, time 6.0 hrs, DDE = dose-dependent effect; method in brief: as §1
[6] = target: T1, Nuclear factor of activated T-cells, cytoplasmic 1 (Homo sapiens); experiment: Inhibition of NFATC activity in human PBMC cells assessed as reduction of IL2 gene expression preincubated for 2 hrs followed by ionomycin/phorbol 12-myristate 13-acetate stimulation and measured after 4 hrs by RT-PCR analysis; format: cell-based; settings: dose 2-50 µM, time 6.0 hrs, DDE = dose-dependent effect
Method in brief: (§3)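 Isolated hPBMC treated with compound at 50, 10 and 2 μM for 2 h. Stimulated without washout with 1 μM ionomycin, 20 nM PMA and 10 mM CaCl₂ for 4 h. RNA extracted and 1 μg reverse-transcribed; qPCR run with UPL probes. Fold change by ΔΔCT. Mean ± SD of 3 independent experiments in triplicate.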

[7] = target: T1, Nuclear factor of activated T-cells, cytoplasmic 1 (Homo sapiens); experiment: Inhibition of NFATC activity in human PBMC cells assessed as reduction of IFN gamma gene expression preincubated for 2 hrs followed by ionomycin/phorbol 12-myristate 13-acetate stimulation and measured after 4 hrs byRT-PCR analysis; format: cell-based; settings: dose 2-50 µM, time 6.0 hrs, DDE = dose-dependent effect; method in brief: as §3
[8] = target: T1, Nuclear factor of activated T-cells, cytoplasmic 1 (Homo sapiens); experiment: Inhibition of NFATC activity in human CD4+ T cells assessed as reduction of IFN gamma secretion preincubated for 2 hrs followed by anti-CD3/CD28 stimulation and measured after 48 hrs by ELISA; format: cell-based; settings: CD4+ve Th
Method in brief: (§4)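 Donor CD4⁺ T cells (1 × 10⁵/well) treated with 10 or 1 μM compound for 2 h. Compound left in place during activation with anti-CD3/CD28 beads (10 cells/bead). IL-2 and IFNγ measured by ELISA in supernatants after 48 h. Mean ± SEM.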

[9] = target: T1, Nuclear factor of activated T-cells, cytoplasmic 1 (Homo sapiens); experiment: Inhibition of NFATC activity in human CD4+ T cells assessed as reduction of IL-2 secretion preincubated for 2 hrs followed by anti-CD3/CD28 stimulation and measured after 48 hrs by ELISA; format: cell-based; settings: CD4+ve Th; method in brief: as §4
[10] = tested on: CD4+ve Th; experiment: Immunosuppressive activity in human CD4+ve Th cells assessed as inhibition of T cell proliferation […] by [3H]-thymidine incorporation based scintillation counter method; format: functional; settings: dose <= 10.0 µM, DDE = dose-dependent effect
[11] = Toxicity in BALB/c mouse assessed as clinical signs of abnormal constitution at 50 mg/kg, ip administered for 5 days and measured on day 7; format: organism-based; settings: in vivo, 168 h, time 7 day
Method in brief: (§5)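 BALB/c mice given 50 mg/kg ip daily, Monday to Friday, and killed on day seven. Monitored for macroscopic clinical signs, behavior, weight loss and general health.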

[12] = Toxicity in BALB/c mouse assessed as aberrant behavior at 50 mg/kg, ip administered for 5 days and measured on day 7; format: organism-based; settings: in vivo, 120 h, time 5 day; method in brief: as §5
[13] = Toxicity in BALB/c mouse assessed as loss of body weight at 50 mg/kg, ip administered for 5 days and measured on day 7; format: organism-based; settings: in vivo, 120 h, time 5 day; method in brief: as §5
[14] = Toxicity in BALB/c mouse xenografted with mouse 4T1 cells assessed as effect on body weight at 50 mg/kg, […]; format: organism-based; settings: in vivo, ip
[15] = Toxicity in BALB/c mouse xenografted with mouse 4T1 cells assessed as effect on health conditions at 50 mg/kg, […]; format: organism-based; settings: in vivo, ip
[16] = tested on: 4T1; experiment: Antitumor activity against mouse 4T1 cells xenografted in BALB/c mouse assessed as decrease in tumor weight at 50 mg/kg, ip measured after 15 days; settings: time 15.0 day
[17] = target: Protein phosphatase 3 catalytic subunit alpha (Homo sapiens) (UniProt Q08209); experiment: Displacement of carboxyfluorescein labelled NFATc2 derived PRIEIT peptide from human CNAalpha (2 to 347 residues) at 10 uM preincubated for 15 mins followed by CF-PRIEIT addition and measured after 15 mins by fluorescence polarization assay; settings: time 30.0 min; method in brief: as §2
[18] = tested on: 4T1; experiment: Anti-angiogenesis activity against mouse 4T1 cells xenografted in BALB/c mouse at 50 mg/kg, ip measured after 15 days by anti-CD31 staining based immunohistochemistry analysis; format: functional, organism-based; settings: time 15.0 day
[19] = Toxicity in BALB/c mouse xenografted with mouse 4T1 cells assessed as effect on body weight at 5 mg/kg, […]; format: organism-based; settings: in vivo, ip, 120 h, time 5 day
[20] = Toxicity in BALB/c mouse xenografted with mouse 4T1 cells assessed as effect on health conditions at 5 mg/kg, […]; format: organism-based; settings: in vivo, ip, time 5 day
[21] = tested on: 4T1; experiment: Antitumor activity against mouse 4T1 cells xenografted in BALB/c mouse assessed as decrease in tumor weight at 50 mg/kg, ip measured after 15 days; format: functional, organism-based; settings: time 15.0 day
Method in brief: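 Female BALB/c mice (8 weeks, 18–19 g) given 0.5 × 10⁶ 4T1 cells in 1:1 DMEM/Matrigel into the number four mammary fat pad. Treatment began at day 11, once tumors exceeded 100 mm³, with randomization to groups of 9–10. Dosing was ip, daily Monday to Friday, for 15 days with DMSO vehicle. Tumors were then excised and weighed; body weight and health were followed.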

[22] = tested on: 4T1; experiment: Anti-angiogenesis activity against mouse 4T1 cells xenografted in BALB/c mouse at 5 mg/kg, ip measured after 15 days by anti-CD31 staining based immunohistochemistry analysis; format: functional, organism-based; settings: time 15.0 day

SMILES: O=C(O)CNS(=O)(=O)c1cccc(NC(=O)CNC(=O)c2cnc3ccccc3c2)c1
- inhibition [1]: 60%
- Activity [2]: Active

SMILES: CCc1ccc(C(=O)NCC(=O)Nc2cccc(S(=O)(=O)NCC(=O)O)c2)cc1
- inhibition [1]: 60%
- Activity [2]: Active

SMILES: CS(=O)(=O)NCc1cccc(NC(=O)c2csc3ccccc23)c1
- Activity [3]: Active
- inhibition [4]: 80%
- inhibition [5]: Dde
- Activity [6]: Dde
- Activity [7]: Dde
- inhibition [8]: Active
- inhibition [9]: Active
- Activity [10]: Dde

SMILES: O=C(O)CNS(=O)(=O)c1cccc(NC(=O)CNC(=O)c2csc3ccccc23)c1
- inhibition [1]: 60%
- Activity [2]: Active

SMILES: CCc1ccc(C(=O)Nc2cccc(CNS(C)(=O)=O)c2)cc1
- Activity [3]: Active
- inhibition [1]: 60%

SMILES: Cc1ccc(C(=O)NCC(=O)Nc2cc(S(=O)(=O)Nc3ccc(Cl)cc3)ccc2Cl)s1
- inhibition [4]: 80%
- inhibition [5]: Dde
- Activity [2]: Active
- Activity [6]: Dde
- Activity [7]: Dde
- inhibition [8]: Active
- inhibition [9]: Active
- Activity [10]: Dde
- Activity [11]: Non-Toxic
- Activity [12]: Non-Toxic
- Activity [13]: Non-Toxic
- Activity [14]: Non-Toxic
- Activity [15]: Non-Toxic
- Activity [16]: Active

SMILES: O=C(O)CNS(=O)(=O)c1cccc(NC(=O)CNC(=O)Cc2ccsc2)c1
- inhibition [1]: 60%
- Activity [2]: Active

SMILES: CS(=O)(=O)NCc1cccc(NC(=O)c2ccc3[nH]ccc3c2)c1
- Activity [3]: Active
- Activity [17]: Active
- inhibition [4]: 80%
- inhibition [5]: Dde
- Activity [2]: Active
- Activity [6]: Dde
- Activity [7]: Dde
- inhibition [8]: Active
- inhibition [9]: Active
- Activity [10]: Dde
- Activity [11]: Non-Toxic
- Activity [12]: Non-Toxic
- Activity [13]: Non-Toxic
- Activity [14]: Non-Toxic
- Activity [15]: Non-Toxic
- Activity [18]: Active
- Activity [16]: Active

SMILES: CS(=O)(=O)NCc1cccc(NC(=O)Cc2ccsc2)c1
- Activity [3]: Active
- Activity [17]: Active
- inhibition [1]: 60%

SMILES: O=C(O)CNS(=O)(=O)c1cccc(NC(=O)CNC(=O)OCc2ccccc2)c1
- inhibition [1]: 60%
- Activity [2]: Active

SMILES: CNc1ccc(C(=O)NCC(=O)Nc2cccc(S(=O)(=O)NCC(=O)O)c2)cc1
- inhibition [1]: 60%
- Activity [2]: Active

SMILES: O=C(CNC(=O)c1ccc2[nH]ccc2c1)Nc1cccc(S(=O)(=O)N2CCCCC2)c1
- inhibition [1]: 60%
- inhibition [5]: Dde
- Activity [2]: Active

SMILES: C=CC[C@@H]1/C=C(\C)C[C@H](C)C[C@H](OC)[C@H]2O[C@@](O)(C(=O)C(=O)N3CCCC[C@H]3C(=O)O[C@H](/C(C)=C/[C@@H]3CC[C@@H](O)[C@H](OC)C3)[C@H](C)[C@@H](O)CC1=O)[C@H](C)C[C@@H]2OC [TACROLIMUS ANHYDROUS]
- Activity [19]: Non-Toxic
- Activity [20]: Non-Toxic
- Activity [21]: Active
- Activity [22]: Active
